Source: ChEMBL document CHEMBL1140759, “Synthesis, anti-Toxoplasma gondii and antimicrobial activities of benzaldehyde 4-phenyl-3-thiosemicarbazones and 2-[(phenylmethylene)hydrazono]-4-oxo-3-phenyl-5-thiazolidineacetic acids” (Bioorg Med Chem, 2008)
Converted amounts (≈) assume the structure as drawn.

Legend:
Saccharomyces cerevisiae [1] = assay: Antimicrobial activity against Saccharomyces cerevisiae at 100 ug/disc; assay type: functional, organism-based
Procedure, shortened: (§1)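 Agar disc diffusion: paper discs loaded with compound placed on agar plates seeded with a standardised microbial suspension. DMSO-only discs served as negative control. Chloramphenicol and rifampicin (bacteria) or nistatin (fungi) gave reference zones. Read-out was mean zone of inhibition diameter (mm). Each experiment was run three times and repeated if results differed.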

Candida [2] = assay: Antimicrobial activity against Candida sp. IMUR1224 at 100 ug/disc; assay type: functional, organism-based; procedure, shortened: as §1
Candida [3] = assay: Antimicrobial activity against Candida sp. IMUR4249 at 100 ug/disc; assay type: functional, organism-based; procedure, shortened: as §1
Candida [4] = assay: Antimicrobial activity against Candida sp. IMUR4249; assay type: functional
Procedure, shortened: (§2)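 Tube dilution MIC, run on compounds with a disc-diffusion zone of at least 18 mm. The DMSO stock (1 mg/mL) was serially diluted to 10–220 µg/mL final in medium, and strains were inoculated at 10^8/mL. Media were tryptic soy or nutrient agar for bacteria and Sabouraud liquid for fungi, incubated 24–48 h at 37 °C (bacteria) or 30 °C (fungi). MIC is the lowest concentration giving clear tubes.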

Candida [5] = assay: Antimicrobial activity against Candida sp. IMUR720 at 100 ug/disc; assay type: functional, organism-based; procedure, shortened: as §1
Staphylococcus aureus [6] = assay: Antimicrobial activity against Staphylococcus aureus at 100 ug/disc; assay type: functional; settings: read-out: IZ; procedure, shortened: as §1
Bacillus subtilis [7] = assay: Antimicrobial activity against Bacillus subtilis at 100 ug/disc; assay type: functional; settings: read-out: IZ
Procedure, shortened: (§3)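 Disc diffusion on agar plates inoculated with a standardized microbial suspension, with paper discs carrying known compound amounts. DMSO-only discs served as negative controls, and chloramphenicol, rifampicin (bacteria) or nistatin (fungi) as references. The read-out is the mean inhibition zone diameter in mm. Each run was done three times and repeated if results differed.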

Micrococcus luteus [8] = assay: Antimicrobial activity against Micrococcus luteus at 100 ug/disc; assay type: functional; settings: read-out: IZ; procedure, shortened: as §3
Escherichia coli [9] = assay: Antimicrobial activity against Escherichia coli at 100 ug/disc; assay type: functional; settings: read-out: IZ; procedure, shortened: as §3
Enterococcus faecalis [10] = assay: Antimicrobial activity against Streptococcus faecalis at 100 ug/disc; assay type: functional; settings: read-out: IZ; procedure, shortened: as §3
Mycolicibacterium phlei [11] = assay: Antimicrobial activity against Mycobacterium phlei at 100 ug/disc; assay type: functional; settings: read-out: IZ; procedure, shortened: as §3
[12] = system: Mycolicibacterium smegmatis; assay: Antimicrobial activity against Mycobacterium smegmatis at 100 ug/disc; assay type: functional; settings: read-out: IZ; procedure, shortened: as §3
[13] = system: Mycobacterium tuberculosis; assay: Antimicrobial activity against Mycobacterium tuberculosis at 100 ug/disc; assay type: functional; settings: read-out: IZ; procedure, shortened: as §1
[14] = system: Mycolicibacterium smegmatis; assay: Antimicrobial activity against Mycobacterium smegmatis; assay type: functional; procedure, shortened: as §2
[15] = system: Mycobacterium tuberculosis; assay: Antimicrobial activity against Mycobacterium tuberculosis; assay type: functional
Toxoplasma gondii [16] = assay: Antiparasitic activity against Toxoplasma gondii infected african green monkey Vero cells at 2 mM assessed as infected cells; assay type: functional
Procedure, shortened: (§4)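 Vero cells were infected with RH-strain tachyzoites (5:1 parasite:cell) for 1 h, washed with PBS, and grown 24 h at 37 °C in medium 199 with 5% FCS. Compound was then added for 24 h. Cells were fixed with Bouin's, stained with Giemsa, and at least 400 cells were counted by light microscopy for the percentage infected. Hydroxyurea and sulfadiazine served as references.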

Toxoplasma gondii [17] = assay: Antiparasitic activity against Toxoplasma gondii infected african green monkey Vero cells at 0.1 mM assessed as infected cells; assay type: functional; procedure, shortened: as §4
Toxoplasma gondii [18] = assay: Antiparasitic activity against Toxoplasma gondii infected african green monkey Vero cells at 5 mM assessed as infected cells; assay type: functional; procedure, shortened: as §4
Toxoplasma gondii [19] = assay: Antiparasitic activity against Toxoplasma gondii infected african green monkey Vero cells at 8 mM assessed as infected cells; assay type: functional; procedure, shortened: as §4
Toxoplasma gondii [20] = assay: Antiparasitic activity against Toxoplasma gondii infected african green monkey Vero cells at 20 mM assessed as infected cells; assay type: functional; procedure, shortened: as §4
Vero = assay: Inhibition of uninfected african green monkey Vero cells; assay type: cell-based; settings: Chlorocebus sabaeus
Toxoplasma gondii [21] = assay: Inhibition of Toxoplasma gondii infected in african green monkey Vero cells; assay type: functional, organism-based
Procedure, shortened: (§5)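 Infected Vero cultures were exposed to compound at 0.01–30 mM for 24 h, in triplicate per assay. IC50 for infected cells and intracellular parasites was derived by non-linear regression, using trypan blue exclusion.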

Toxoplasma gondii [22] = assay: Inhibition of intracellular parasite Toxoplasma gondii; assay type: functional, organism-based; procedure, shortened: as §5
Staphylococcus aureus [23] = assay: Antimicrobial activity against Staphylococcus aureus at 300 ug/disc; assay type: functional; settings: read-out: IZ; procedure, shortened: as §3
Bacillus subtilis [24] = assay: Antimicrobial activity against Bacillus subtilis at 300 ug/disc; assay type: functional; settings: read-out: IZ; procedure, shortened: as §3
Micrococcus luteus [25] = assay: Antimicrobial activity against Micrococcus luteus at 300 ug/disc; assay type: functional; settings: read-out: IZ; procedure, shortened: as §3
Escherichia coli [26] = assay: Antimicrobial activity against Escherichia coli at 300 ug/disc; assay type: functional; settings: read-out: IZ; procedure, shortened: as §3
Klebsiella pneumoniae = assay: Antimicrobial activity against Klebsiella pneumoniae at 300 ug/disc; assay type: functional; settings: read-out: IZ; procedure, shortened: as §3
Enterococcus faecalis [27] = assay: Antimicrobial activity against Streptococcus faecalis at 300 ug/disc; assay type: functional; settings: read-out: IZ; procedure, shortened: as §3
Mycolicibacterium phlei [28] = assay: Antimicrobial activity against Mycobacterium phlei at 300 ug/disc; assay type: functional; settings: read-out: IZ; procedure, shortened: as §3
[29] = system: Mycolicibacterium smegmatis; assay: Antimicrobial activity against Mycobacterium smegmatis at 300 ug/disc; assay type: functional; settings: read-out: IZ; procedure, shortened: as §3
[30] = system: Mycobacterium tuberculosis; assay: Antimicrobial activity against Mycobacterium tuberculosis at 300 ug/disc; assay type: functional; settings: read-out: IZ; procedure, shortened: as §1
Saccharomyces cerevisiae [31] = assay: Antimicrobial activity against Saccharomyces cerevisiae at 300 ug/disc; assay type: functional; settings: read-out: IZ; procedure, shortened: as §3
Candida [32] = assay: Antimicrobial activity against Candida sp. IMUR1224 at 300 ug/disc; assay type: functional; settings: read-out: IZ; procedure, shortened: as §3
Candida albicans = assay: Antimicrobial activity against Candida albicans at 300 ug/disc; assay type: functional; settings: read-out: IZ; procedure, shortened: as §3
Candida [33] = assay: Antimicrobial activity against Candida sp. IMUR4249 at 300 ug/disc; assay type: functional; settings: read-out: IZ; procedure, shortened: as §3
Enterococcus faecalis [34] = assay: Antimicrobial activity against Streptococcus faecalis; assay type: functional; procedure, shortened: as §2
Staphylococcus aureus [35] = assay: Antimicrobial activity against Staphylococcus aureus; assay type: functional; procedure, shortened: as §2
Candida [36] = assay: Antimicrobial activity against Candida sp. IMUR720 at 300 ug/disc; assay type: functional; settings: read-out: IZ; procedure, shortened: as §3

NYSTATIN
inhibition zone (IZ) (Saccharomyces cerevisiae [1]): 20 mm
inhibition zone (IZ) (Candida [2]): 30 mm
inhibition zone (IZ) (Candida [3]): 32 mm
MFC (Candida [4]): 70 µg/mL
MIC (Candida [4]): 80 µg/mL
inhibition zone (IZ) (Candida [5]): 20 mm

CO[C@H]1/C=C/O[C@@]2(C)Oc3c(C)c(O)c4c(O)c(c(/C=N/N5CCN(C)CC5)c(O)c4c3C2=O)NC(=O)/C(C)=C\C=C\[C@H](C)[C@H](O)[C@@H](C)[C@@H](O)[C@@H](C)[C@H](OC(C)=O)[C@@H]1C [RIFAMPIN]
zone of inhibition at 100 µg/disc (Staphylococcus aureus [6]): 31 mm
zone of inhibition at 100 µg/disc (Bacillus subtilis [7]): 20 mm
zone of inhibition at 100 µg/disc (Micrococcus luteus [8]): 49 mm
zone of inhibition at 100 µg/disc (Escherichia coli [9]): 14 mm
zone of inhibition at 100 µg/disc (Enterococcus faecalis [10]): 20 mm
zone of inhibition at 100 µg/disc (Mycolicibacterium phlei [11]): 25 mm
zone of inhibition at 100 µg/disc [12]: 30 mm
zone of inhibition at 100 µg/disc [13]: 28 mm
MBC [14]: 130 µg/mL (≈ 158 µM)
MIC [14]: 140 µg/mL (≈ 170 µM)
MBC [15]: 100 µg/mL (≈ 122 µM)
MIC [15]: 110 µg/mL (≈ 134 µM)

CC(C)(C)c1cc(/C=N/N=C2\SC(CC(=O)O)C(=O)N2c2ccccc2)cc(C(C)(C)C)c1O (stereo not drawn)
Activity (Toxoplasma gondii [16]): 0%
Activity (Toxoplasma gondii [17]): 53.55%
Activity (Toxoplasma gondii [18]): 0%
Activity (Toxoplasma gondii [19]): 0%
Activity (Toxoplasma gondii [20]): 0%
IC50 (Vero): 1 mM
IC50 (Toxoplasma gondii [21]): 1 mM
IC50 (Toxoplasma gondii [22]): 1 mM
zone of inhibition at 300 µg/disc (Staphylococcus aureus [23]): 26 mm
zone of inhibition at 300 µg/disc (Bacillus subtilis [24]): 19 mm
zone of inhibition at 300 µg/disc (Micrococcus luteus [25]): 22 mm
zone of inhibition at 300 µg/disc (Escherichia coli [26]): < 7 mm
zone of inhibition at 300 µg/disc (Klebsiella pneumoniae): < 7 mm
zone of inhibition at 300 µg/disc (Enterococcus faecalis [27]): 18 mm
zone of inhibition at 300 µg/disc (Mycolicibacterium phlei [28]): 16 mm
zone of inhibition at 300 µg/disc [29]: 26 mm
zone of inhibition at 300 µg/disc [30]: 23 mm
zone of inhibition at 300 µg/disc (Saccharomyces cerevisiae [31]): < 7 mm
zone of inhibition at 300 µg/disc (Candida [32]): < 7 mm
zone of inhibition at 300 µg/disc (Candida albicans): 9 mm
zone of inhibition at 300 µg/disc (Candida [33]): < 7 mm
MBC (Enterococcus faecalis [34]): 190 µg/mL (≈ 395 µM)
MIC (Enterococcus faecalis [34]): 200 µg/mL (≈ 415 µM)
MBC (Staphylococcus aureus [35]): 45 µg/mL (≈ 93.4 µM)
MIC (Staphylococcus aureus [35]): 50 µg/mL (≈ 104 µM)
MBC [14]: 140 µg/mL (≈ 291 µM)
MIC [14]: 150 µg/mL (≈ 311 µM)
MBC [15]: 100 µg/mL (≈ 208 µM)
MIC [15]: 110 µg/mL (≈ 228 µM)
zone of inhibition at 300 µg/disc (Candida [36]): < 7 mm
